Source: PubChem BioAssay (several laboratories)
Wee1 stabilizer: inhibitors of human Wee1 degradation | P30291 | HeLa Luc-Wee1K328M stability, luciferase luminescence; 100% = proteasome inhibitor MG132 effect | 220,000 tested, 1.2% active | reporter increase, % at 5 µM;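 active = activation above the mean of all tested compounds plus 3 SD, set per screening run, cut at about 8.8% in these data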;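 also: cells exposed to compound for 20 h before luminescence read; 0% = DMSO alone and 100% = MG132 at 30 µM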
MDM2 E3 inh: blocks human Mdm2 ubiquitin ligase activity; cell-based MDM2 ubiquitination luciferase reporter, 2 h; 0 = plate control, 100 = twice control, blank-subtracted; 210,000 tested, 0.11% active; signal enhancement, % at 5 µM; AID 1230; Q00987;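 active = signal enhancement of 30% or more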;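 also: luminescence tracks abundance of the self-degrading MDM2-luciferase fusion protein; higher signal means inhibition of MDM2 E3 ligase activity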
Target sequence (Q00987 whole entry, looked up, the tested form may be a part): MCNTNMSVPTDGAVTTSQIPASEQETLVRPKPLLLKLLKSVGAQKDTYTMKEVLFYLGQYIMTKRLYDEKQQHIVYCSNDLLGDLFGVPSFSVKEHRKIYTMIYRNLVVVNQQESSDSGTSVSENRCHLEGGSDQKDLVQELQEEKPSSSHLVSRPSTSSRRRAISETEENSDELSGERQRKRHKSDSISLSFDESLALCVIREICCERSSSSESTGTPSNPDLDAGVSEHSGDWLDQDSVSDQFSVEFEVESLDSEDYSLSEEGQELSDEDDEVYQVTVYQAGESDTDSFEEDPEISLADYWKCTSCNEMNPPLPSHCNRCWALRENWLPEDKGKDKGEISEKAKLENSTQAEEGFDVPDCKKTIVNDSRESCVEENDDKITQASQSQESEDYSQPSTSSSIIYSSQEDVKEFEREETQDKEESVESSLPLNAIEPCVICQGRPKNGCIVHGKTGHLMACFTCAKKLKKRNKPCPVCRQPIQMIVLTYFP
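test system = mammalian cells stably expressing self-ubiquitinating, self-degrading MDM2 E3–luciferase fusion | quantity = 2000 cells/well | incubation = cell settling 4 h, compound treatment 2 h, both 37 °C | signal = luminescence with SteadyLite reagent, 15 min at room temperature | evaluation = % enhancement relative to plate controls after blank subtraction | benchmarks = plate controls and plate blanks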
Pf gamet viab: kills late stage P. falciparum gametocytes; 150,000 tested, 0.065% active; P. falciparum stage V gametocytes, ATP luminescence, 24 h; inhibition, % at 10.9 µM;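 active = inhibition above the mean plus 3 SD of compounds within the control limits, set per campaign, cut at about 38% in these data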;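 also: 0% = DMSO wells and 100% = medium only without gametocytes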
Hsp70 activator: Hsp70 transcriptional activation, primary screen; HeLa Hsp70 promoter luciferase reporter, luminescence; scaled: vehicle 0, proteasome-inhibitor control 100%; activation, % at 10 µM; 200,000 tested, 0.04% active;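 active = activation above the mean across all tested compounds plus 3 SD, cutoff set per campaign, cut at about 5.5% in these data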;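 also: 100% = MG132 at 30 µM as the positive control and 0% = DMSO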
Starred values were filed as active, the others as inactive; / = no result given. Sampled rows, rich in hits. Any-hit rate of the full collection: about 1.3%.

SMILES | Wee1 stabilizer | MDM2 E3 inh | Pf gamet viab | Hsp70 activator
O=C(C[C@H]1C/C=C\C[C@H](NC(=O)OCC2c3ccccc3-c3ccccc32)C(=O)OC[C@@H]2CCCN2C1=O)NCCO | / | / | 13.4 | /
O=C(O)Cn1cccc1C(=O)c1ccccc1 | 9.2* | -6.9 | / | -0.3
CC(C)Oc1ccc(-c2nn(-c3ccccc3)cc2/C=c2\sc3ncnn3c2=O)cc1 | 10.2* | -15.4 | / | -0.4
Cc1cc([N+](=O)[O-])cnc1Sc1nccn1C | -0.1 | -6.7 | -13.4 | 0.1
O=C(Nc1cc(S(=O)(=O)Nc2ccc(Cl)cc2)ccc1N1CCCCC1)c1ccc(F)cc1Cl | -0.7 | 13.5 | 0.2 | -0.2
CCn1c(COc2cc(C)ccc2C(C)C)nnc1SCC(=O)Nc1nccs1 | 10.6* | -2.9 | 19.6 | 0.0
O=C(O)CCC(=O)N1CCCC1 | 9.9* | -28.7 | / | -0.3
CCN(CC)S(=O)(=O)c1ccc(Cl)c(NC(=O)COC(=O)c2ccc(O)cc2)c1 | -1.7 | -19.9 | -3.1 | -0.1
COc1ccc(NS(=O)(=O)c2ccc(NC(=O)c3ccccc3)cc2)nn1 | 10.8* | / | -16.9 | 0.0
CCOC(=O)COc1cc(-n2c(=S)[nH]c3cc(OC)c(OC)cc3c2=O)c(Cl)cc1Cl | -0.6 | 2.5 | 0.6 | 0.2
CCOC(=O)c1ccc(N2C(=O)C(O)=C(C(C)=O)C2c2ccccc2)cc1 (centres undefined) | -0.6 | 16.5 | 21.8 | -0.1
Cc1cc(Cn2nc(C(=O)NCc3cccc(C(F)(F)F)c3)cc2-c2ccccc2)on1 | / | / | 14.0 | /
CC1CCN(c2ncnc3c2cnn3-c2ccccc2)CC1 | 10.6* | -14.3 | / | 0.3
CCOc1ccc(C2C(C(=O)c3cccs3)=C(O)C(=O)N2Cc2cccnc2)cc1OC (centres undefined) | 3.3 | -16.6 | 18.3 | 0.1
CN(/N=C/c1cc(Cl)cc(Cl)c1O)c1c(Cl)cccc1[N+](=O)[O-] | -2.1 | -9.3 | 17.2 | /
Cc1ccc(C(=O)CSc2nnc(-c3c[nH]c4ccccc34)o2)cc1 | 3.8 | -7.0 | 4.4 | 0.1
CCOC(=O)c1c(NC(=O)CSc2nnc(C)o2)sc(C)c1C | 9.8* | / | -22.6 | /
Cc1cc(NC(=O)CSc2nc(C(C)C)nc3c2c(=O)n(C)c(=O)n3C)no1 | -1.4 | 33.3* | / | -0.2
CCn1cc(C(=O)NCc2ccccc2OC)c(=O)c2cc(S(=O)(=O)N(C)C)ccc21 | -0.9 | 36.8* | / | -0.5
O=C(Cc1ccccc1)Nc1ccccc1C(=O)Nc1ccccc1 | 10.8* | -35.5 | -18.4 | -0.2
CCCC12CN3CCN(CC(C3)/C1=N\NC(=O)Nc1ccccc1)C2 | 10.0* | -6.8 | -3.0 | -0.4
C/C(CC(=O)N1CCCC1)=N\NC(=O)c1cc2ccccc2cc1O | 12.4* | -5.9 | -19.3 | /
CCN(CC)S(=O)(=O)c1cccc(C(=O)N/N=C2\CC(=O)CC(C)(C)C2)c1 | 9.5* | / | 4.4 | 0.1
COc1cc(C2SCCS2)cc(Br)c1Oc1ncccc1[N+](=O)[O-] | 13.4* | -13.9 | 17.7 | /
Cc1nc2ccc(NC(=O)N3CCOCC3)cc2nc1C | 2.3 | -10.1 | -0.5 | -0.3
SMILES | Wee1 stabilizer | MDM2 E3 inh | Pf gamet viab | Hsp70 activator
O=C(NC1CCN(C(=S)NCCc2ccccc2)CC1)C1CC1 | -3.6 | 0.0 | -2.4 | 0.1
O=C(NCCc1ccccc1)C1CCN(C2CCN(C(=O)CC3=CCCCC3)CC2)CC1 | -1.7 | -4.2 | 0.1 | -0.1
CCc1cccc2c1NC(=O)C2(O)CC(=O)c1cccs1 (centres undefined) | -0.9 | 5.7 | -2.5 | 0.6
CCN(CC)S(=O)(=O)c1ccc(Cl)c(NC(=O)COc2ccc3c(C)cc(=O)oc3c2)c1 | 0.3 | -4.1 | 5.1 | 0.0
NC(=O)CC(NC(=O)Cc1cccc2ccccc12)c1ccc(NC2CC3CCC2C3)c([N+](=O)[O-])c1 (centres undefined) | / | / | -17.3 | /
COc1ccc(C2C(C#N)=C(N)Oc3c2sc2nc(C)cc(C)c32)cc1 (centres undefined) | 10.4* | -34.5 | / | 0.0
COc1ccc(C(=O)C2CCCN(C(=O)C3=CCCC3)C2)c(C)c1 (centres undefined) | -3.7 | 10.1 | 3.0 | -0.4
Nc1cccc2c1C(=O)N(Cc1cccc(Cl)c1)C2=O | 11.2* | -5.1 | -1.2 | -0.3
CC(=O)OCCCN1c2ccccc2Nc2nnc(-c3ccccc3)cc21 | 9.1* | -38.4 | 1.6 | 0.2
COc1ccccc1N(C)S(=O)(=O)c1ccc(C(=O)OCC(=O)Nc2ccccc2F)cc1 | 10.8* | -10.6 | / | -0.2
COc1ccc(OC)c(S(=O)(=O)Oc2ccc(N)c3ccccc23)c1 | / | / | 16.0 | /
CC(=O)Nc1csc2ccccc12 | 2.0 | -7.8 | -16.5 | -0.3
CCSc1nnc(NC(=O)Cn2cnc3c2c(=O)n(C)c(=O)n3C)s1 | -2.9 | -2.5 | 0.8 | -0.2
CCC(C)Sc1ccc([C@@H]2[C@@H]3C(=O)N(CC)C(=O)[C@@H]3[C@]3(C(=O)OC)CCCCN23)cc1 (some centres undefined) | / | / | -18.3 | /
O=C(O)c1cc2c(s1)-c1ccccc1CC2 | -2.0 | 4.8 | / | -0.1
CCOc1ccc(-n2c(C)nc3cc(C(=O)NCc4ccco4)ccc32)cc1 | 9.5* | -10.8 | / | -0.2
Cc1ccc(COc2ccc(C)nc2[N+](=O)[O-])cc1 | 8.8* | -19.4 | 0.2 | /
O=C1[C@H](Cc2ccccc2)NCCCC[C@H](c2ccco2)N1Cc1ccccc1 | / | / | 4.1 | /
N#CC1=C(SCC(=O)c2ccc(Br)cc2)NC2=C(C(=O)CCC2)C1c1ccco1 (centres undefined) | 10.9* | -7.8 | -0.7 | 0.1
c1ccc(-c2nc(N3CCOCC3)c3ccccc3n2)nc1 | 0.1 | 3.5 | / | -0.3
CC1CCN(C(=O)CSc2nnc(-c3cccnc3)n2C2CCCCC2)CC1 | -4.0 | -1.6 | / | -0.1
O=C1C2CCCN2C(c2ccco2)N1c1ccc(F)cc1 (centres undefined) | 10.0* | -13.4 | -3.8 | -0.3
COc1ccc(CC(=O)N2CCNC2=O)cc1 | 29.2* | -15.7 | -14.4 | 0.3
CCCc1nc2oc3ccccc3c(=O)c2c(=O)n1-c1ccc(C)cc1 | 10.0* | 3.9 | -4.9 | /
Cc1nc2ccc(NC(=O)NC(=O)c3c(Cl)cccc3Cl)cc2o1 | 10.1* | -7.0 | -10.6 | /
SMILES | Wee1 stabilizer | MDM2 E3 inh | Pf gamet viab | Hsp70 activator
Cc1ccc(-c2cn3cccc(C)c3n2)cc1 | 9.8* | -40.5 | -2.9 | -0.1
CCN(CC)S(=O)(=O)c1ccc(Cl)c(NC(=O)COC(=O)c2cccn2C)c1 | 3.3 | -7.7 | 42.1* | -0.1
COC(=O)c1ccccc1NC(=O)COc1ccccc1 | 13.0* | -39.1 | -24.7 | 1.6
CCCCNC(=O)CSc1nc2cc3c(cc2c(=O)n1CCC(=O)NCCc1ccc(OC)c(OC)c1)OCO3 | 0.5 | 12.7 | 0.0 | -0.2
Cc1c(CN(C)C(=O)c2nn(C)cc2[N+](=O)[O-])cnn1C | -4.8 | 2.4 | 3.7 | -0.5
COc1ccc(C(=O)Nc2c(-c3cccs3)c(=O)c3ccccc3n2C)cc1 | -1.8 | -5.3 | -4.3 | /
Cc1cccn2c(=O)c3cc(C(N)=S)c(=N)n(CCCOC(C)C)c3nc12 | 15.0* | -1.2 | 7.9 | -0.2
Cc1ccc(S(=O)(=O)N2CCN(C3CC(=O)N(CCc4ccccc4)C3=O)CC2)cc1C (centres undefined) | 9.9* | -10.8 | / | -0.3
